Experimental data from ChEMBL document CHEMBL3351336, “Synthesis and evaluation of novel triazoles and mannich bases functionalized 1,4-dihydropyridine as angiotensin converting enzyme (ACE) inhibitors” (Bioorg Med Chem, 2014).
Activity calls are given as the source filed them. The calls are words filed in the database; no cut-off is given here.

Assays:
[1] = molecular target: T1, Angiotensin-converting enzyme (Oryctolagus cuniculus) (UniProt P12822); assay: (§1) Inhibition of rabbit lung ACE using hippuryl-histidyl-leucine as substrate assessed as release of hippuric acid incubated for 10 mins prior to substrate addition measured after 30 mins by spectrophotometry
T1 sequence (whole entry): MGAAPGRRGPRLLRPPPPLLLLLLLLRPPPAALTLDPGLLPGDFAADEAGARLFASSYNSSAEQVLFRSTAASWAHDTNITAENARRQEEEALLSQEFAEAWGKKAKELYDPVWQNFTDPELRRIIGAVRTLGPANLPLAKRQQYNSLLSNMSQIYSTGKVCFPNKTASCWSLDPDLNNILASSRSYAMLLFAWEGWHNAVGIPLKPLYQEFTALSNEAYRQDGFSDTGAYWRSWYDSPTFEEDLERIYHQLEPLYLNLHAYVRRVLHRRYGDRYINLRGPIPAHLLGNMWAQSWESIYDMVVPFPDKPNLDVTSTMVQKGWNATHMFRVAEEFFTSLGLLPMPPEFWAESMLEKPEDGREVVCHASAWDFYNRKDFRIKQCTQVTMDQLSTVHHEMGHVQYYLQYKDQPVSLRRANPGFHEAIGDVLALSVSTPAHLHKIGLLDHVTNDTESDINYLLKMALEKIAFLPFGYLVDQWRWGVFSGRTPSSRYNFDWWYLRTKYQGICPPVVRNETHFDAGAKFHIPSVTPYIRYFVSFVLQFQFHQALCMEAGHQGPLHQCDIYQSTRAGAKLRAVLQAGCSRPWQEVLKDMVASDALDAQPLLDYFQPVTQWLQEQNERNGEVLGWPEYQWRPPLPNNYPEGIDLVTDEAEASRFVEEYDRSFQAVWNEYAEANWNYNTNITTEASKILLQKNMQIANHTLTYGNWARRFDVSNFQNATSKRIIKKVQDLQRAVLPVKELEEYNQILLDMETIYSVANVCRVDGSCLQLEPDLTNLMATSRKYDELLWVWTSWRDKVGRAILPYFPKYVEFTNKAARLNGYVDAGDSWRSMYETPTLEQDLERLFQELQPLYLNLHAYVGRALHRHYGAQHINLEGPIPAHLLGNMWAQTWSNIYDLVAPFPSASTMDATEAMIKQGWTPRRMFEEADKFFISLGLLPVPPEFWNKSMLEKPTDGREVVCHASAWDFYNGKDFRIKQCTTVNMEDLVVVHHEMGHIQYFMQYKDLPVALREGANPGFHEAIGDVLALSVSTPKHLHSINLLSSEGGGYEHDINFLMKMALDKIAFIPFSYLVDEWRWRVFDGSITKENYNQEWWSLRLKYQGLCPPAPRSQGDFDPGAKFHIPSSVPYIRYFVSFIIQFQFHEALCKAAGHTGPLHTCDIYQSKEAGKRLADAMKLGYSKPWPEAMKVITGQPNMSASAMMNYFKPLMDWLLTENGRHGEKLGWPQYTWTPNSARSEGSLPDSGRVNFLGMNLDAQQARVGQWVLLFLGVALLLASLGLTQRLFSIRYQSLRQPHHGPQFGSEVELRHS

A549 = assay: Cytotoxicity against human A549 cells after 24 hrs by MTT assay; assay type: cell-based; details: A549, 24 h
Outline: (§2)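 Cells kept in DMEM with 10% heat-inactivated FBS, penicillin, streptomycin and 2 mM L-glutamine at 37 °C, 5% CO2, passaged every 2–3 days. 1 × 10^4 cells/well seeded, grown 24 h, then exposed to compounds (10 µM–1000 µM) beside vehicle control for 24 h. MTT added for 4 h, formazan dissolved in DMSO, absorbance read at 540 nm; survival versus control, EC50 by probit analysis.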

[2] = molecular target: T2, Angiotensin-converting enzyme (Oryctolagus cuniculus, UniProt P12822); assay: as §1
T2 sequence (P12822 whole entry): T1 sequence (whole entry)

HEK293 = assay: Cytotoxicity against human HEK293 cells after 24 hrs by MTT assay; assay type: cell-based; details: HEK293, 24 h; outline: as §2

| SMILES | inhibition [1] | IC50 [2] [µM] | IC50 (A549) [µM] | IC50 (HEK293) [µM] |
| --- | --- | --- | --- | --- |
| CCOC(=O)C1=C(C)NC(C)=C(C(=O)OCC)C1c1cc(Br)cc(Br)c1OCC#CCN1CCN(CCO)CC1 | Dose-dependent effect | 0.928 | > 1000 | > 1000 |
| CCOC(=O)C1=C(C)NC(C)=C(C(=O)OCC)C1c1cccc(OC)c1OCc1cn(CCC(F)(F)C(F)(F)C(F)(F)C(F)(F)C(F)(F)C(F)(F)C(F)(F)C(F)(F)F)nn1 | Dose-dependent effect | 0.653 | > 1000 | > 1000 |
| COc1cccc2c1C(=O)c1c(O)c3c(c(O)c1C2=O)C[C@@](O)(C(=O)CO)C[C@@H]3O[C@H]1C[C@H](N)[C@H](O)[C@H](C)O1 [DOXORUBICIN] | – | – | 2.6 | 0.69 |
| CCOC(=O)C1=C(C)NC(C)=C(C(=O)OCC)C1c1cc(Br)cc(Br)c1OCC#CCN1CCN(c2ccc(F)cc2)CC1 | inactive | – | – | – |
| CCOC(=O)C1=C(C)NC(C)=C(C(=O)OCC)C1c1cccc(OC)c1OCc1cn(CC(=O)Nc2nnc(C(F)(F)F)s2)nn1 | Dose-dependent effect | 0.409 | > 1000 | > 1000 |
| CCOC(=O)C1=C(C)NC(C)=C(C(=O)OCC)C1c1cccc(OC)c1OCC#CCN1CCCC1 | inactive | – | – | – |
| CCOC(=O)C1=C(C)NC(C)=C(C(=O)OCC)C1c1cc(Br)ccc1OCC#CCN1CCOCC1 | inactive | – | – | – |
| CCOC(=O)C1=C(C)NC(C)=C(C(=O)OCC)C1c1cc(Br)cc(Br)c1OCc1cn(CC(=O)Nc2cccc(C(=O)O)c2)nn1 | inactive | – | – | – |
| NCCCC[C@H](N[C@@H](CCc1ccccc1)C(=O)O)C(=O)N1CCC[C@H]1C(=O)O [LISINOPRIL ANHYDROUS] | – | 0.281 | – | – |
| CCOC(=O)C1=C(C)NC(C)=C(C(=O)OCC)C1c1cc(Br)cc(Br)c1OCc1cn(CC(=O)NCCC(=O)O)nn1 | inactive | – | – | – |

Continued, in another order:

| inhibition [1] | IC50 [2] [µM] | SMILES | IC50 (A549) [µM] | IC50 (HEK293) [µM] |
| --- | --- | --- | --- | --- |
| inactive | – | CCOC(=O)C1=C(C)NC(C)=C(C(=O)OCC)C1c1cccc(OC)c1OCC#CCN1CCN(C)CC1 | – | – |
| inactive | – | CCOC(=O)C1=C(C)NC(C)=C(C(=O)OCC)C1c1cccc(OC)c1OCC#CCN1CCN(c2ccccc2)CC1 | – | – |
| inactive | – | CCOC(=O)C1=C(C)NC(C)=C(C(=O)OCC)C1c1cc(Br)ccc1OCc1cn(CC(=O)NC2CCCCC2)nn1 | – | – |
| inactive | – | CCOC(=O)C1=C(C)NC(C)=C(C(=O)OCC)C1c1cccc(OC)c1OCC#CCN1CCOCC1 | – | – |
| Dose-dependent effect | 0.713 | CCOC(=O)C1=C(C)NC(C)=C(C(=O)OCC)C1c1cccc(OC)c1OCc1cn(CC(=O)Nc2nc3ccc(F)cc3s2)nn1 | > 1000 | > 1000 |
| inactive | – | CCOC(=O)C1=C(C)NC(C)=C(C(=O)OCC)C1c1cc(Br)cc(Br)c1OCc1cn(CC(=O)Nc2ccc(SC(F)(F)F)cc2)nn1 | – | – |
| inactive | – | CCOC(=O)C1=C(C)NC(C)=C(C(=O)OCC)C1c1cc(Br)cc(Br)c1OCC#CCN1CCN(C)CC1 | – | – |
| inactive | – | CCOC(=O)C1=C(C)NC(C)=C(C(=O)OCC)C1c1cc(Br)cc(Br)c1OCc1cn(CC(=O)NC2CC2)nn1 | – | – |
| inactive | – | CCOC(=O)C1=C(C)NC(C)=C(C(=O)OCC)C1c1cc(Br)ccc1OCc1cn(CC(=O)Nc2nnc(C(F)(F)F)s2)nn1 | – | – |
| inactive | – | CCOC(=O)C1=C(C)NC(C)=C(C(=O)OCC)C1c1cc(Br)cc(Br)c1OCc1cn(CC(=O)NCc2ccc(OC(F)(F)F)cc2)nn1 | – | – |
| inactive | – | CCOC(=O)C1=C(C)NC(C)=C(C(=O)OCC)C1c1cc(Br)cc(Br)c1OCC#CCN1CCN(c2ccccn2)CC1 | – | – |
| inactive | – | CCOC(=O)C1=C(C)NC(C)=C(C(=O)OCC)C1c1cccc(OC)c1OCC#CCN1CCC(C(=O)OCC)CC1 | – | – |
| inactive | – | CCOC(=O)C1=C(C)NC(C)=C(C(=O)OCC)C1c1cc(Br)ccc1OCC#CCN1CCN(c2ccccn2)CC1 | – | – |
